Rows were chosen to be rich in hits. Some 4.8% of all compounds tested hit in one or more screens of this group.
SKKanGAS inh: blocks kanamycin growth of S. pyogenes SKKanGAS strain. BacTiter-Glo, 6 h. inhibition, % at 7.5 µM. 300,000 tested, 1.3% active;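 active = mean replicate score, as percent of positive control median, at least 50; inconclusive = mean below 50 but one replicate at or above 50; inactive = mean and every replicate below 50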;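 also: strain carries kanamycin resistance gene driven by streptokinase promoter and grows in 40 µg/ml kanamycin; loss of luminescence reflects streptokinase promoter inhibition or plain growth inhibition; 0% = median of DMSO wells and 100% = positive control at its reference dose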
CSC inhib: cancer stem cell inhibition; cancer stem cell-like cells viability, luminescence; 300,000 tested, 1.1% active; inhibition, % at 7.5 µM; in the data active = inhibition above about 75%; inconclusive = no clear call, values can overlap the other calls; tested in HMLE shEcad cells
CHOP UPR activ: activators of apoptotic arm of unfolded protein response (CHOP); CHO-CHOP luciferase reporter, UPR activation, luminescence; percent of tunicamycin response over DMSO baseline; activation, % at 10 µM; 330,000 tested, 0.34% active; AID 449763;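 active = at 10 µM dose, activation of 40% or more, normalized to positive control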;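 also: 100% = tunicamycin at 10 µg/mL and 0% = DMSO alone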
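Assay system: CHO-CHOP cells, stable luciferase reporter of PERK-eIF2a-CHOP signalling / Buffer or medium: F12 plus 10% serum / Compound dosing: one dose, 10 µM in 0.5% DMSO / Times: 6 h compound treatment, 37 °C / Technique: luciferase luminescence / Read-out: % reporter activation, DMSO baseline versus tunicamycin full activation / Benchmarks: tunicamycin and DMSO controls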
Beta apoptosis: blocks beta cell apoptosis; INS-1E cytokine-induced death, ATP luminescence, 48 h; percent of positive-control rescue, neutral wells zero; protection from apoptosis, % (test concentration not listed); 300,000 tested, 0.8% active;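 active = Every replicate reaches about 75%, or at least half do and their mean reaches it too, limit read from the data; inconclusive = At least half of replicates reach the limit but their mean does not; inactive = Under half of replicates reach the limit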;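 also: 0% = cytokine-treated negative control wells and 100% = positive control rescue; higher means more ATP so stronger rescue from cytokine killing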
Mdm2 MdmX PPI: disrupts the human Mdm2-MdmX interaction | SaOS-2 split-luciferase Mdm2/MdmX complementation, luminescence | O15151+Q00987 | inhibition, % at 8 µM | AID 485346 | 330,000 tested, 3% active;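 active = inhibition of at least 50% at 8 µM in the primary screen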
Target sequence (O15151 whole entry, looked up): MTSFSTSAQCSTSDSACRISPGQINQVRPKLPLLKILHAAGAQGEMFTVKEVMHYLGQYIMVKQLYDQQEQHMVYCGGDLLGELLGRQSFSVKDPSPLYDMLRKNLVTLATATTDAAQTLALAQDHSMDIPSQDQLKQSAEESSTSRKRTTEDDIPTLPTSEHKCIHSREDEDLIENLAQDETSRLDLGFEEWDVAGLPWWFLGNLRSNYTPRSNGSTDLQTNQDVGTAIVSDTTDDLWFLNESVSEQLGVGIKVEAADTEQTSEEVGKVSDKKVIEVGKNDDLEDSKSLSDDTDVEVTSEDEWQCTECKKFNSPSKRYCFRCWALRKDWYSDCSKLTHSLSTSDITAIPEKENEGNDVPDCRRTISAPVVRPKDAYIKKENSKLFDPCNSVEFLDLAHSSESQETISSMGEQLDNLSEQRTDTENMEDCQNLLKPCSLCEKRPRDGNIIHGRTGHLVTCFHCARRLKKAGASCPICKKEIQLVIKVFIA
Target sequence (Q00987 whole entry, looked up): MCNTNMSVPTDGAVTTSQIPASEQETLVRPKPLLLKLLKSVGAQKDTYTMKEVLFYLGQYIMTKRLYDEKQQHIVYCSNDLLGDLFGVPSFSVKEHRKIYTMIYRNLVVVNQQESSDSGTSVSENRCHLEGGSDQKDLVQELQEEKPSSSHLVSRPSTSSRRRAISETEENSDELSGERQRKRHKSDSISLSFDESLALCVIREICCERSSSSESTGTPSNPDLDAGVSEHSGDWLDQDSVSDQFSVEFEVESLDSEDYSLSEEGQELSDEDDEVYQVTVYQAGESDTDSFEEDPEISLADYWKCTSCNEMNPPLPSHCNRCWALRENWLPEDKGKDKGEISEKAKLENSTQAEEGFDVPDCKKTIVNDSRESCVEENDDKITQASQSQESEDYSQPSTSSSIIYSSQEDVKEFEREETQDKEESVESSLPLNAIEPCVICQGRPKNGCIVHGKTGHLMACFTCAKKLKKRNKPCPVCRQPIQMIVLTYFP
UPR XBP1 act: activators of adaptive arm of unfolded protein response (XBP1); CHO-XBP1 luciferase reporter, IRE1-XBP1 UPR activation, luminescence; percent of tunicamycin response, DMSO as zero; activation, % at 20 µM; 330,000 tested, 0.33% active;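 active = versus positive control, 20 µM dose yields 30% or more activation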;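 also: 100% = tunicamycin at 10 µg/mL and 0% = DMSO only wells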
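Material: CHO-XBP1 cells stably carrying IRE1-XBP1-driven luciferase reporter | Medium: F12 with 10% serum | Compound dosing: 20 µM single concentration, DMSO 1% | Incubation: Overnight seeding at 37 °C, 6 h compound treatment at 37 °C | Detection: Steady-Glo luminescence read | Read-out basis: % activation of reporter signal versus tunicamycin and DMSO controls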
Mdm2-MdmX conf: confirmation of human Mdm2/MdmX interaction inhibitors | shares compounds with Mdm2 MdmX PPI | Mdm2-MdmX binding, luminescent assay | inhibition, % at 8 µM | 10,000 tested, 55% active | AID 489028; in the data active = inhibition above about 40%
Full FLuc ctr: full-length luciferase inhibition in Mdm2/MdmX counter-screen. SaOS-2 full-length luciferase counterscreen, luminescence. 6,200 tested, 77% active. shares compounds with Mdm2 MdmX PPI. inhibition, % at 8 µM. AID 504607;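 active = mean inhibition at 8 µM reaching about 37%, which flags the compound as non-specific, limit read from the data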;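 also: p53-null SaOS-2 cells with luciferase driven by a doxycycline-inducible promoter; compound on cells about two nights before reading with doxycycline added after day one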
Starred values were filed as active, the others as inactive; ? = inconclusive; · = not tested or not shown.

SMILES	SKKanGAS inh	CSC inhib	CHOP UPR activ	Beta apoptosis	Mdm2 MdmX PPI	UPR XBP1 act	Mdm2-MdmX conf	Full FLuc ctr
CC(=O)c1cccc(NS(=O)(=O)c2cc(-c3cnc(C4CC4)o3)ccc2C)c1	8	?	-1	7	57*	-1	60*	61*
Cc1ccc(NC(=O)CNCc2cccs2)cc1Br	3	-7	2	-6	8	6	·	·
C=C1C(=O)O[C@@H]2[C@H]3O[C@]3(C)CC/C=C(\C)CC[C@@H]12	·	-8	11	-11	68*	-10	54*	62*
CCOc1ccc(N(CC(=O)Nc2ccccc2OCC)S(=O)(=O)c2c(C)noc2C)cc1	3	46	1	41	65*	18	62*	90*
O=C(Nc1ccccc1SCC1CSc2nc3ccccc3c(=O)n21)c1cccc(Cl)c1 (stereo unspecified)	3	30	1	6	77*	-1	55*	43*
COCCN(C(=O)c1cc(S(=O)(=O)N2CCCCC2)ccc1Cl)c1c(N)n(CC(C)C)c(=O)[nH]c1=O	·	·	0	·	-4	1	·	·
c1cc(Nc2cccc3nccnc23)c2nccnc2c1	17	-1	4	7	61*	6	52*	90*
COc1ccc(NC(=O)/C(C#N)=C\C=C\c2ccco2)cc1	-4	?	0	-1	51*	-1	53*	58*
Cn1c(SCC(=O)NCc2ccc(F)cc2)nc2c([nH]c3ccccc32)c1=O	-5	6	-2	-1	75*	2	-8	·
COc1ccccc1C(=O)NC(=O)COC(=O)CCS(=O)(=O)c1ccc(C)cc1	0	-11	1	-11	-11	0	·	·
COc1ccc(NC(=O)Cn2c3ccccc3c3nc4n(c(=O)c32)CCS4)cc1	11	4	-1	14	70*	9	12	·
CC(Cc1ccccc1)NC(=O)CCCN1C(=O)c2ccccc2C1=O (stereo unspecified)	-5	-11	1	0	-9	-8	·	·
CCCSc1nnc(NC(=O)Nc2ccc(F)cc2)s1	25	38	1	47	95*	2	85*	28
O=C(Nc1ccc(CN2CCS(=O)(=O)CC2)cc1)c1ccc(C(F)(F)F)cc1	1	-2	0	-5	51*	1	8	·
COc1ccccc1/C=C\C(=O)NCC(=O)N/N=C/c1cccc(OC)c1O	10	72	0	41	51*	-3	18	·
O=C(CSc1nnnn1-c1ccccc1)Nc1nsc(-c2ccccc2)n1	-7	1	-4	-8	84*	2	81*	28
CC(C)(C)OC(=O)NCCCCCNC(=O)c1[nH]cnc1C(=O)NC1CCN(C(=O)OC(C)(C)C)CC1	·	-7	0	9	3	-3	·	·
O=C1c2ccc(Cl)cc2S(=O)(=O)c2cccc(C(=O)N3CCN(c4ccc(Cl)cn4)CC3)c21	·	9	6	6	-5	-3	·	·
Cc1sc2ncnc(N=Nc3c(O)[nH]c4ccccc34)c2c1C	29	-3	14	4	35	8	·	·
Cc1ccc(S(=O)(=O)c2nnn3c2nc(Nc2cccc(C)c2)c2ccccc23)cc1	-2	20	30	·	54*	13	9	·
COc1ccc(CCNC(=O)c2ccccc2NC(=O)CN2CCN(c3ccccc3O)CC2)cc1	·	·	3	·	54*	-1	45*	97*
CCOc1ccccc1Nc1cc(C)c2cccc(C)c2n1	14	30	2	10	-11	-1	·	·
O=C(c1cccc(NS(=O)(=O)c2cccc(C(F)(F)F)c2)c1)N1CCOCC1	-4	-4	3	-3	17	-5	·	·
O=S(Cc1ccc(Br)cc1)Cc1nnc(SCc2ccc(Cl)cc2)n1-c1ccccc1 (stereo unspecified)	16	7	11	40	50*	1	40	70*
O=C(COc1cccnc1[N+](=O)[O-])c1ccc(Cl)s1	11	-6	2	-9	-3	0	·	·
